According to ChEMBL document CHEMBL4004830 (J Med Chem, 2017):
Activity calls are given as the source filed them. The rule behind the calls is not given here.

Target: Cyclin-dependent kinase 1/cyclin B1 (Homo sapiens) (UniProt P06493+P14635)
Test: (§1) Inhibition of CDK1/cyclin B (unknown origin) in presence of [gamma-33P]-ATP […]
Assay type: protein-complex assay
Settings: not given

Chain of Cyclin-dependent kinase 1/cyclin B1 (Homo sapiens) (P06493 whole entry, looked up): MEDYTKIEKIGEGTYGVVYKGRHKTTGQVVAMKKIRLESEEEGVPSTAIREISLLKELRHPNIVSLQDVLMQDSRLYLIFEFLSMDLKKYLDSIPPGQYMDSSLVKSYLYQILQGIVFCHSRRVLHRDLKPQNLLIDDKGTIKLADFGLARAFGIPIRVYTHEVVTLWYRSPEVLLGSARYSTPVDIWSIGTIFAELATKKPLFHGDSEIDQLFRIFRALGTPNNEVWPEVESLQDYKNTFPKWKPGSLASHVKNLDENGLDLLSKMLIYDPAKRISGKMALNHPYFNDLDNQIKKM
Chain of Cyclin-dependent kinase 1/cyclin B1 (Homo sapiens) (P14635 whole entry, looked up): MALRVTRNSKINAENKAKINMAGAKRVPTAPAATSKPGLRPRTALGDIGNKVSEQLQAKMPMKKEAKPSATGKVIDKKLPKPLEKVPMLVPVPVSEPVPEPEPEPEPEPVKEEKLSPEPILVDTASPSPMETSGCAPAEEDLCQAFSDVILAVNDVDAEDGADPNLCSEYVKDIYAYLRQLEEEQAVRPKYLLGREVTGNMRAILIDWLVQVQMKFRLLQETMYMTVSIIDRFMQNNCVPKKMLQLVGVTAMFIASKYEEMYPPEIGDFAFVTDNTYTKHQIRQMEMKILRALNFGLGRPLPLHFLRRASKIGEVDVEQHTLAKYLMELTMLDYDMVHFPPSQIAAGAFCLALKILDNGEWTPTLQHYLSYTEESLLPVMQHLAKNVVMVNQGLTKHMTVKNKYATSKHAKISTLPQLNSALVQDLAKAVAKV

| SMILES | Ki(app) |
| --- | --- |
| FC(F)(F)c1nc(NC2CCCC2)sc1-c1ccnc(Nc2ccc(N3CCOCC3)cn2)n1 | inactive |

Target: Cyclin-dependent kinase 1/cyclin B1 (Homo sapiens, UniProt P06493)
Test: as §1
Assay type: protein-complex assay
Settings: read-out: Ki(app)

Chain of Cyclin-dependent kinase 1/cyclin B1 (P06493 whole entry): as the sequence (P06493 whole entry, looked up) above
Chain of Cyclin-dependent kinase 1/cyclin B1 (P14635 whole entry, further chain): as the sequence (P14635 whole entry, looked up) above

| SMILES | Ki |
| --- | --- |
| Cc1nc(NC(C)C)sc1-c1ccnc(Nc2ccc(N3CCCNCC3)cn2)n1 | > 5000 nM |
| Cc1nc(NC2CCCC2)sc1-c1nc(Nc2ccc(N3CCCNCC3)cn2)ncc1F | > 5000 nM |
| Cc1nc(NC2CCCC2)sc1-c1nc(Nc2ccc(N3CCOCC3)cn2)ncc1F | 4350 nM |
| CCN1CCN(Cc2ccc(Nc3nccc(-c4sc(NC5CCCC5)nc4C)n3)nc2)CC1 | > 5000 nM |
| Cc1nc(N(C)c2ccccc2)sc1-c1ccnc(Nc2ccc(N3CCN(C)CC3)cn2)n1 | > 5000 nM |

Next, values leading:

| Ki | SMILES |
| --- | --- |
| > 5000 nM | Cc1nc(NC(C)C)sc1-c1ccnc(Nc2ccc(N3CCOCC3)cn2)n1 |
| > 5000 nM | Cc1nc(N(C)C2CCCC2)sc1-c1ccnc(Nc2ccc(N3CCN(C)CC3)cn2)n1 |
| > 5000 nM | CC(=O)N1CCN(c2ccc(Nc3ncc(F)c(-c4sc(NC5CCCC5)nc4C)n3)nc2)CC1 |

Target: Cyclin-dependent kinase 7/ cyclin H (Homo sapiens) (UniProt P51946+P50613)
Test: (§2) Inhibition of CDK7/cyclin H (unknown origin) in presence of [gamma-33P]-ATP […]
Assay type: protein-complex assay
Settings: not given

| SMILES | Ki(app) |
| --- | --- |
| FC(F)(F)c1nc(NC2CCCC2)sc1-c1ccnc(Nc2ccc(N3CCOCC3)cn2)n1 | inactive |

Target: Cyclin-dependent kinase 7/ cyclin H (Homo sapiens, UniProt P50613)
Test: as §2
Assay type: protein-complex assay
Settings: read-out: Ki(app)

Chain of Cyclin-dependent kinase 7/ cyclin H (P51946 whole entry): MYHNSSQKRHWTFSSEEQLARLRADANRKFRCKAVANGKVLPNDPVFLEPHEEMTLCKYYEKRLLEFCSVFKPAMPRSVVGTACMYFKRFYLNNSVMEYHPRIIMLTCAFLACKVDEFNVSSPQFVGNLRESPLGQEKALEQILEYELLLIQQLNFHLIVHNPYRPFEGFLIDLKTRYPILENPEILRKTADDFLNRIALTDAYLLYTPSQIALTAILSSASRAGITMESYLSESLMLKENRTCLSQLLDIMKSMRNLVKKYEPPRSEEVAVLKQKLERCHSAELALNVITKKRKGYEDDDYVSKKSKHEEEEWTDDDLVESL
Chain of Cyclin-dependent kinase 7/ cyclin H (P50613 whole entry): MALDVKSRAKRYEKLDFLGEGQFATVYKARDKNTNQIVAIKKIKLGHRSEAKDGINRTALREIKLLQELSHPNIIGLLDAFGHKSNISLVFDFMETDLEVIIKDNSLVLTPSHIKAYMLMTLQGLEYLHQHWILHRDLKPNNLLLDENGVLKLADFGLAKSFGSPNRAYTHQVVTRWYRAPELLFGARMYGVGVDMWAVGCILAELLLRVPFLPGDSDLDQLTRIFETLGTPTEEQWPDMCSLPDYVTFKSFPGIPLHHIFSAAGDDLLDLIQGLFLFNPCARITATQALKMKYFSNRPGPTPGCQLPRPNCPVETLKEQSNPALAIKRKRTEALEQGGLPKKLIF

| SMILES | Ki |
| --- | --- |
| Cc1nc(NC(C)C)sc1-c1ccnc(Nc2ccc(N3CCCNCC3)cn2)n1 | 1160 nM |
| Cc1nc(NC2CCCC2)sc1-c1nc(Nc2ccc(N3CCCNCC3)cn2)ncc1F | 815 nM |
| Cc1nc(NC2CCCC2)sc1-c1nc(Nc2ccc(N3CCOCC3)cn2)ncc1F | > 5000 nM |
| CCN1CCN(Cc2ccc(Nc3nccc(-c4sc(NC5CCCC5)nc4C)n3)nc2)CC1 | 211 nM |
| Cc1nc(N(C)c2ccccc2)sc1-c1ccnc(Nc2ccc(N3CCN(C)CC3)cn2)n1 | > 5000 nM |

Results, then the molecule that gave them:

| Ki | SMILES |
| --- | --- |
| > 5000 nM | Cc1nc(NC(C)C)sc1-c1ccnc(Nc2ccc(N3CCOCC3)cn2)n1 |
| > 5000 nM | Cc1nc(N(C)C2CCCC2)sc1-c1ccnc(Nc2ccc(N3CCN(C)CC3)cn2)n1 |
| > 5000 nM | CC(=O)N1CCN(c2ccc(Nc3ncc(F)c(-c4sc(NC5CCCC5)nc4C)n3)nc2)CC1 |

Target: CDK9/cyclin T1 (Homo sapiens, UniProt P50750)
Test: Inhibition of CDK9/cyclin T1 (unknown origin) in presence of [gamma-33P]-ATP […]
Assay type: protein-complex assay
Settings: read-out: Ki(app)

Chain of CDK9/cyclin T1 (O60563 whole entry): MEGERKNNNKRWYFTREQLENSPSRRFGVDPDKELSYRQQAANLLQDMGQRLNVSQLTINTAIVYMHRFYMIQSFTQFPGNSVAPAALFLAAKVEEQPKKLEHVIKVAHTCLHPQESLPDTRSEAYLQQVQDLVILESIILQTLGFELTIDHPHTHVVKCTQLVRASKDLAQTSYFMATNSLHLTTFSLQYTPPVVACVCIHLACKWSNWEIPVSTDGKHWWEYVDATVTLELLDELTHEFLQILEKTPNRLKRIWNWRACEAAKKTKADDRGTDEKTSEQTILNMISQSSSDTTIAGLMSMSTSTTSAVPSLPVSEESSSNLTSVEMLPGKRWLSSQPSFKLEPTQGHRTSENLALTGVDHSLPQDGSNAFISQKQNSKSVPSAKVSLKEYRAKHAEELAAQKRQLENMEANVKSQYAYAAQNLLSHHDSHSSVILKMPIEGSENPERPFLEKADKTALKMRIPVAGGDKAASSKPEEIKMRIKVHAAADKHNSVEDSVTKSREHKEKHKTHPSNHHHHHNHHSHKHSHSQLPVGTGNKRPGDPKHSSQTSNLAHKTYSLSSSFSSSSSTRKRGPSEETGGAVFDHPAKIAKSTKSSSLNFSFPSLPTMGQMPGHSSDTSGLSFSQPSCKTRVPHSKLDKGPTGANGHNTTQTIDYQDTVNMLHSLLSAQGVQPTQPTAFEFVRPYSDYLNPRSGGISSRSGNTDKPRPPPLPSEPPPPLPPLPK
Chain of CDK9/cyclin T1 (P50750 whole entry): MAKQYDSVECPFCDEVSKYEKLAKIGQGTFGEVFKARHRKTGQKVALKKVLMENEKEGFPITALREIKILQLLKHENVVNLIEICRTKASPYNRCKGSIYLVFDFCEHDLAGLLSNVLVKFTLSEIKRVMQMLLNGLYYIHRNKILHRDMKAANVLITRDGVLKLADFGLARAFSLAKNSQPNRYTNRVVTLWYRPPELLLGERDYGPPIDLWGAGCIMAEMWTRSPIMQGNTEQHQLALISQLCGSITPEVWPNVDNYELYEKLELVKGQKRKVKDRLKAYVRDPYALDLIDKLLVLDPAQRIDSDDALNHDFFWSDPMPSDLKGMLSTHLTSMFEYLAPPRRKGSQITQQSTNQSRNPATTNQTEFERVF

| SMILES | Ki |
| --- | --- |
| Cc1nc(NC(C)C)sc1-c1ccnc(Nc2ccc(N3CCOCC3)cn2)n1 | > 5000 nM |
| Cc1nc(NC2CCCC2)sc1-c1nc(Nc2ccc(N3CCOCC3)cn2)ncc1F | > 5000 nM |
| FC(F)(F)c1nc(NC2CCCC2)sc1-c1ccnc(Nc2ccc(N3CCOCC3)cn2)n1 | > 5000 nM |

Test system: MV4-11
Test: Growth inhibition of human MV4-11 cells after 72 hrs by resazurin assay
Assay type: functional
Settings: MV4-11, 72 h
How it was run: (§3)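 72 h antiproliferation assay, resazurin read-out for MV4-11 and MTT read-out for MDA-MB-453; values from at least two replicates.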

| SMILES | GI50 |
| --- | --- |
| Cc1nc(NC(C)C)sc1-c1ccnc(Nc2ccc(N3CCCNCC3)cn2)n1 | 255 nM |
| Cc1nc(NC2CCCC2)sc1-c1nc(Nc2ccc(N3CCCNCC3)cn2)ncc1F | 29 nM |
| Cc1nc(NC2CCCC2)sc1-c1nc(Nc2ccc(N3CCOCC3)cn2)ncc1F | 290 nM |
| FC(F)(F)c1nc(NC2CCCC2)sc1-c1ccnc(Nc2ccc(N3CCOCC3)cn2)n1 | 69 nM |
| CCN1CCN(Cc2ccc(Nc3nccc(-c4sc(NC5CCCC5)nc4C)n3)nc2)CC1 | 19 nM |
| Cc1nc(N(C)c2ccccc2)sc1-c1ccnc(Nc2ccc(N3CCN(C)CC3)cn2)n1 | 421 nM |

Continued by falling GI50, values first:

| GI50 | SMILES |
| --- | --- |
| 32 nM | Cc1nc(NC(C)C)sc1-c1ccnc(Nc2ccc(N3CCOCC3)cn2)n1 |
| 20 nM | Cc1nc(N(C)C2CCCC2)sc1-c1ccnc(Nc2ccc(N3CCN(C)CC3)cn2)n1 |
| 15 nM | CC(=O)N1CCN(c2ccc(Nc3ncc(F)c(-c4sc(NC5CCCC5)nc4C)n3)nc2)CC1 |

Test system: MDA-MB-453
Test: Growth inhibition of human MDA-MB-453 cells after 72 hrs by MTT assay
Assay type: functional
Settings: MDA-MB-453, 72 h
How it was run: as §3

| SMILES | GI50 |
| --- | --- |
| Cc1nc(NC(C)C)sc1-c1ccnc(Nc2ccc(N3CCCNCC3)cn2)n1 | 938 nM |
| Cc1nc(NC2CCCC2)sc1-c1nc(Nc2ccc(N3CCCNCC3)cn2)ncc1F | 83 nM |
| Cc1nc(NC2CCCC2)sc1-c1nc(Nc2ccc(N3CCOCC3)cn2)ncc1F | 1440 nM |
| FC(F)(F)c1nc(NC2CCCC2)sc1-c1ccnc(Nc2ccc(N3CCOCC3)cn2)n1 | 415 nM |
| CCN1CCN(Cc2ccc(Nc3nccc(-c4sc(NC5CCCC5)nc4C)n3)nc2)CC1 | 69 nM |
| Cc1nc(N(C)c2ccccc2)sc1-c1ccnc(Nc2ccc(N3CCN(C)CC3)cn2)n1 | 150 nM |

Second part, the molecule after the results:

| GI50 | SMILES |
| --- | --- |
| 115 nM | Cc1nc(NC(C)C)sc1-c1ccnc(Nc2ccc(N3CCOCC3)cn2)n1 |
| 3360 nM | Cc1nc(N(C)C2CCCC2)sc1-c1ccnc(Nc2ccc(N3CCN(C)CC3)cn2)n1 |
| 8110 nM | CC(=O)N1CCN(c2ccc(Nc3ncc(F)c(-c4sc(NC5CCCC5)nc4C)n3)nc2)CC1 |
